Measured values: ChEMBL document CHEMBL1126841, “Synthesis and structure-activity relationships of 1-acyl-4-((2-methyl-3-pyridyl)cyanomethyl)piperazines as PAF antagonists” (J Med Chem, 1993)

Assays:
[1] = biological target: Platelet-activating factor receptor (Mus musculus) (UniProt Q62035); assay: Dose required to inhibit PAF-induced mortality by 50% in mice; format: functional; settings: Mus sp.
Procedure, shortened: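 Male Swiss mice (22-26 g), groups of 10; test compound given po (20 mL/kg), controls 1% Tween 80. 60 min later, C18-PAF 100 µg/kg plus propanolol 1 mg/kg injected into a lateral tail vein. Mortality scored 2 h after PAF; % inhibition vs controls. ID50 from linear regression of one curve, ≥4 points. Initial dose 3 mg/kg; further doses only if >50% inhibition.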

[2] = biological target: Platelet-activating factor receptor (Rattus norvegicus) (UniProt P46002); assay: Intravenous dose required to reduce the arterial blood pressure caused by PAF by 50% in rats; format: functional
Procedure, shortened: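 Male Sprague-Dawley rats (180-220 g) under pentobarbital anesthesia (50 mg/kg ip); carotid blood pressure recorded. Compound in saline given iv (femoral vein) 3 min before PAF 0.5 µg/kg iv; controls got vehicle. % inhibition of hypotension vs controls. ID50 from linear regression of one curve, ≥4 doses, each the mean of ≥2 independent experiments.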

Oryctolagus cuniculus = organism: Oryctolagus cuniculus; assay: In vitro inhibition of PAF-induced platelet aggregation in male rabbits
[3] = Inhibition of PAF-induced platelet aggregation

Platelet-activating factor receptor (Rattus norvegicus), sequence (P46002 whole entry): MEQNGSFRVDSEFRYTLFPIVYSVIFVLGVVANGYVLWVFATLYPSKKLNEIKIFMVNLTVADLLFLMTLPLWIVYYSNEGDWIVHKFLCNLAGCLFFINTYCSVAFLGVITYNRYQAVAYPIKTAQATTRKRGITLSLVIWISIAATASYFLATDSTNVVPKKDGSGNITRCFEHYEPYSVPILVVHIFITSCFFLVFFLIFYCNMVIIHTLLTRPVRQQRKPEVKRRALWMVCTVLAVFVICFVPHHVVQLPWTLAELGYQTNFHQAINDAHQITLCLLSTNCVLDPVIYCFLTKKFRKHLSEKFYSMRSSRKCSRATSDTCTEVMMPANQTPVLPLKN
Platelet-activating factor receptor (Mus musculus), sequence (Q62035 whole entry): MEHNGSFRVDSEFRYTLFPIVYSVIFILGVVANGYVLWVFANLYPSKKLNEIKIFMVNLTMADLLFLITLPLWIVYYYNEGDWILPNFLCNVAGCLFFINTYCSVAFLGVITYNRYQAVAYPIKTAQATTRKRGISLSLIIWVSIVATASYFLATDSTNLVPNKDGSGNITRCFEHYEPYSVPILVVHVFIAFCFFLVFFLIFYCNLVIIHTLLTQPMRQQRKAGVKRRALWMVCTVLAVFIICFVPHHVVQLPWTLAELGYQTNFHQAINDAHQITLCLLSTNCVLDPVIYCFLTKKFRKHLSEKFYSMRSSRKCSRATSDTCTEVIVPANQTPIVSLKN

Row | IC50 (Oryctolagus cuniculus) | IC50 [3] | SMILES | ID50 [1] | ID50 [2]
1 | – | – | Cc1ncccc1C(C#N)N1CCN(C(=O)CC(C)c2ccccc2)CC1 (centres undefined) | > 3 mg/kg | 0.039 mg/kg
2 | – | – | CNC(=O)C(CC(=O)N1CCN(C(C#N)c2cccnc2C)CC1)c1ccccc1 (centres undefined) | 0.78 mg/kg | 0.05 mg/kg
3 | – | – | CO/N=C(/C)C(c1cccnc1C)N1CCN(C(=O)CC(c2ccccc2)c2ccccc2)CC1 (centres undefined) | > 3 mg/kg | –
4 | – | – | COC(=O)N(C)C(CC(=O)N1CCN(C(C#N)c2cccnc2C)CC1)c1ccccc1 (centres undefined) | 2 mg/kg | 0.036 mg/kg
5 | – | – | Cc1ncccc1C(C#N)N1CCN(C(=O)CC(c2ccccc2)N2CCCS2(=O)=O)CC1 (centres undefined) | > 3 mg/kg | 0.048 mg/kg
6 | – | – | Cc1ncccc1C(C#N)N1CCN(C(=O)CC(NC(=O)Oc2ccccc2)c2ccccc2)CC1 (centres undefined) | > 3 mg/kg | 0.036 mg/kg
7 | – | – | Cc1ncccc1C(C#N)N1CCN(C(=O)[C@H](CO)NC(c2ccccc2)c2ccccc2)CC1 (some centres undefined) | 2.4 mg/kg | 0.02 mg/kg
8 | – | – | Cc1ncccc1C(C#N)N1CCN(C(=O)CC(c2ccccc2)N(Cc2ccccc2)Cc2ccccc2)CC1 (centres undefined) | > 3 mg/kg | 0.068 mg/kg
9 | – | – | Cc1ncccc1C(C#N)N1CCN(C(=O)CN(C=O)C(c2ccccc2)c2ccccc2)CC1 (centres undefined) | 1.5 mg/kg | 0.016 mg/kg
10 | 21 nM | – | N#CC(c1cccnc1)N1CCN(C(=O)CC(O)(c2ccccc2)c2ccccc2)CC1 (centres undefined) | – | –
11 | – | – | Cc1ncccc1C(C#N)N1CCN(C(=O)/C=C(/c2ccccc2)C(F)(F)F)CC1 (centres undefined) | > 3 mg/kg | –
12 | – | – | Cc1ncccc1C(C#N)N1CCN(C(=O)CSC(c2ccccc2)c2ccccc2)CC1 (centres undefined) | > 3 mg/kg | 0.058 mg/kg
13 | – | – | Cc1ncccc1C(C#N)N1CCN(C(=O)CC(c2ccccc2)N2CCCC2=O)CC1 (centres undefined) | 0.13 mg/kg | 0.026 mg/kg
14 | – | – | Cc1ncccc1C(C#N)N1CCN(C(=O)CC(c2ccccc2)N2CCOC2=O)CC1 (centres undefined) | 1 mg/kg | 0.029 mg/kg
15 | – | – | Cc1ncccc1C(C#N)N1CCN(C(=O)CC(NCc2cccnc2)c2ccccc2)CC1 (centres undefined) | > 3 mg/kg | 0.029 mg/kg
16 | – | 9.1 nM | N#CC(c1cccnc1)N1CCN(C(=O)CNC(c2ccccc2)c2ccccc2)CC1 (centres undefined) | 5.9 mg/kg | 0.023 mg/kg
17 | – | – | CCOC(=O)C(CC(=O)N1CCN(C(C#N)c2cccnc2C)CC1)(c1ccccc1)c1ccccc1 (centres undefined) | > 3 mg/kg | 0.12 mg/kg
18 | 10 nM | – | N#CC(c1cccnc1)N1CCN(C(=O)C=C(c2ccccc2)c2ccccc2)CC1 (centres undefined) | – | –
19 | – | – | Cc1ncccc1C(C#N)N1CCN(C(=O)CC(Nc2ccccc2)c2ccccc2)CC1 (centres undefined) | 0.27 mg/kg | 0.042 mg/kg
20 | – | – | Cc1ncccc1C(C#N)N1CCN(C(=O)CC(NC(=O)c2cccnc2)c2ccccc2)CC1 (centres undefined) | 0.41 mg/kg | 0.029 mg/kg
21 | – | – | Cc1ncccc1C(C#N)N1CCN(C(=O)CC(O)(c2ccccc2)C(F)(F)F)CC1 (centres undefined) | 0.44 mg/kg | 0.013 mg/kg
22 | – | 53 nM | N#CC(c1cccnc1)N1CCN(C(=O)CCNC(c2ccccc2)c2ccccc2)CC1 (centres undefined) | – | –
23 | – | – | Cc1ncccc1C(C#N)N1CCN(C(=O)C(C)(C)C(F)(c2ccccc2)c2ccccc2)CC1 (centres undefined) | > 3 mg/kg | 0.34 mg/kg
24 | – | – | CC(=O)N(CC(=O)N1CCN(C(C#N)c2cccnc2C)CC1)C(c1ccccc1)c1ccccc1 (centres undefined) | 2 mg/kg | 0.039 mg/kg

Row | IC50 (Oryctolagus cuniculus) | IC50 [3] | SMILES | ID50 [1] | ID50 [2]
25 | – | – | Cc1ncccc1C(C#N)N1CCN(C(=O)CC(O)(c2ccc(F)cc2)c2ccc(F)cc2)CC1 (centres undefined) | > 3 mg/kg | 0.051 mg/kg
26 | – | – | Cc1ncccc1C(C#N)N1CCN(C(=O)CNC(c2ccc(F)cc2)c2ccc(F)cc2)CC1 (centres undefined) | 3 mg/kg | 0.049 mg/kg
27 | – | – | COC(=O)N(Cc1ccccc1)C(CC(=O)N1CCN(C(C#N)c2cccnc2C)CC1)c1ccccc1 (centres undefined) | 3 mg/kg | 0.066 mg/kg
28 | – | – | Cc1ncccc1C(C#N)N1CCN(C(=O)CC(c2ccccc2)N(C)Cc2ccccc2)CC1 (centres undefined) | > 3 mg/kg | 0.024 mg/kg
29 | – | – | Cc1ncccc1C(C#N)N1CCN(C(=O)CC(NC(=O)c2ncccc2O)c2ccccc2)CC1 (centres undefined) | 3 mg/kg | 0.036 mg/kg
30 | – | – | Cc1ncccc1C(C#N)N1CCN(C(=O)[C@H](C)NC(c2ccccc2)c2ccccc2)CC1 (some centres undefined) | 1.6 mg/kg | 0.025 mg/kg
31 | – | – | Cc1ncccc1C(C#N)N1CCN(C(=O)CC(O)(c2ccccc2)c2ccccc2)CC1 (centres undefined) | 0.69 mg/kg | 0.039 mg/kg
32 | – | – | Cc1ncccc1C(C#N)N1CCN(C(=O)CC(C)(O)c2ccccc2)CC1 (centres undefined) | > 3 mg/kg | 0.029 mg/kg
33 | – | – | Cc1ncccc1C(C#N)N1CCN(C(=O)/C=C(\c2ccccc2)C(F)(F)F)CC1 (centres undefined) | > 3 mg/kg | 0.12 mg/kg
34 | – | – | Cc1ncccc1C(C#N)N1CCN(C(=O)CC(NCc2ccccc2)c2ccccc2)CC1 (centres undefined) | 1.2 mg/kg | 0.035 mg/kg
35 | – | – | Cc1ncccc1C(C#N)N1CCN(C(=O)CC(NS(=O)(=O)c2ccccc2)c2ccccc2)CC1 (centres undefined) | > 3 mg/kg | 0.04 mg/kg
36 | – | – | CCOC(=O)NC(CC(=O)N1CCN(C(C#N)c2cccnc2C)CC1)c1ccccc1 (centres undefined) | 0.23 mg/kg | 0.025 mg/kg
37 | – | – | Cc1ncccc1C(C#N)N1CCN(C(=O)CC(NC(=O)N2CCCC2)c2ccccc2)CC1 (centres undefined) | 0.97 mg/kg | 0.055 mg/kg
38 | – | – | Cc1ncccc1C(C#N)N1CCN(C(=O)[C@@H](C)NC(c2ccccc2)c2ccccc2)CC1 (some centres undefined) | > 3 mg/kg | –
39 | – | – | Cc1ncccc1C(C#N)N1CCN(C(=O)CC(NS(C)(=O)=O)c2ccccc2)CC1 (centres undefined) | 1 mg/kg | 0.017 mg/kg
40 | – | – | Cc1ncccc1C(C#N)N1CCN(C(=O)CC(c2ccccc2)c2ccccc2)CC1 (centres undefined) | 0.9 mg/kg | 0.015 mg/kg
41 | – | – | Cc1ncccc1C(CO)N1CCN(C(=O)CC(c2ccccc2)c2ccccc2)CC1 (centres undefined) | > 3 mg/kg | –
42 | – | – | Cc1ncccc1C(C#N)N1CCN(C(=O)CC(NC(N)=O)c2ccccc2)CC1 (centres undefined) | > 3 mg/kg | –
43 | – | – | Cc1ncccc1C(C#N)N1CCN(C(=O)CCC(c2ccccc2)c2ccccc2)CC1 (centres undefined) | > 3 mg/kg | 0.028 mg/kg
44 | – | – | Cc1ncccc1C(C#N)N1CCN(C(=O)CC(NC(=O)OC(C)(C)C)c2ccccc2)CC1 (centres undefined) | 1.2 mg/kg | 0.049 mg/kg
45 | – | – | C#CCNC(CC(=O)N1CCN(C(C#N)c2cccnc2C)CC1)c1ccccc1 (centres undefined) | 3 mg/kg | –
46 | – | – | Cc1ncccc1C(C#N)N1CCN(C(=O)CC(NC(=O)c2ccccc2)c2ccccc2)CC1 (centres undefined) | > 3 mg/kg | 0.056 mg/kg
47 | – | – | Cc1ncccc1C(C#N)N1CCN(C(=O)CC(c2ccccc2)n2cccc2)CC1 (centres undefined) | 1 mg/kg | 0.014 mg/kg
48 | – | – | Cc1ncccc1C(C#N)N1CCN(C(=O)CC(c2ccccc2)N2CCCC2)CC1 (centres undefined) | – | 0.22 mg/kg

Row | IC50 (Oryctolagus cuniculus) | IC50 [3] | SMILES | ID50 [1] | ID50 [2]
49 | – | – | Cc1ncccc1C(C#N)N1CCN(C(=O)COC(c2ccccc2)c2ccccc2)CC1 (centres undefined) | > 3 mg/kg | 0.048 mg/kg
50 | – | – | Cc1ncccc1C(C#N)N1CCN(C(=O)CON=C(c2ccccc2)c2ccccc2)CC1 (centres undefined) | > 3 mg/kg | 0.071 mg/kg
51 | – | – | CC(=O)NC(CC(=O)N1CCN(C(C#N)c2cccnc2C)CC1)c1ccccc1 (centres undefined) | 0.09 mg/kg | 0.035 mg/kg
52 | – | – | Cc1ncccc1C(C#N)N1CCN(C(=O)CNC2c3ccccc3-c3ccccc32)CC1 (centres undefined) | > 3 mg/kg | 0.085 mg/kg
53 | – | 20 nM | N#CC(c1cccnc1)N1CCN(C(=O)CC(c2ccccc2)c2ccccc2)CC1 (centres undefined) | – | –
54 | – | – | Cc1ncccc1C(C#N)N1CCN(C(=O)CCNC(c2ccccc2)c2ccccc2)CC1 (centres undefined) | 0.62 mg/kg | 0.044 mg/kg
55 | – | – | Cc1ncccc1C(C#N)N1CCN(C(=O)CNC(C)(c2ccccc2)c2ccccc2)CC1 (centres undefined) | > 3 mg/kg | 0.057 mg/kg
56 | – | – | CNC(CC(=O)N1CCN(C(C#N)c2cccnc2C)CC1)c1ccccc1 (centres undefined) | 3 mg/kg | 0.067 mg/kg
57 | – | – | Cc1ncccc1C(C#N)N1CCN(C(=O)CN(C(c2ccccc2)c2ccccc2)S(C)(=O)=O)CC1 (centres undefined) | > 3 mg/kg | 0.083 mg/kg
58 | – | – | Cc1ncccc1C(C#N)N1CCN(C(=O)CC(NC(=O)c2cccnc2O)c2ccccc2)CC1 (centres undefined) | > 3 mg/kg | 0.12 mg/kg
59 | – | – | C=CCNC(CC(=O)N1CCN(C(C#N)c2cccnc2C)CC1)c1ccccc1 (centres undefined) | 1 mg/kg | –
60 | – | – | Cc1ncccc1C(C#N)N1CCN(C(=O)CC(c2ccccc2)C(F)(F)F)CC1 (centres undefined) | > 3 mg/kg | 0.023 mg/kg
61 | – | – | Cc1ncccc1C(C#N)N1CCN(C(=O)CC(NC(=O)OCc2ccccc2)c2ccccc2)CC1 (centres undefined) | > 3 mg/kg | 0.018 mg/kg
62 | – | – | CCc1ncccc1C(C#N)N1CCN(C(=O)CNC(c2ccccc2)c2ccccc2)CC1 (centres undefined) | 0.7 mg/kg | 0.063 mg/kg
63 | – | – | Cc1ncccc1C(C#N)N1CCN(C(=O)CC(NC(=O)OCC(C)C)c2ccccc2)CC1 (centres undefined) | > 3 mg/kg | 0.017 mg/kg
64 | – | – | COC(=O)NC(CC(=O)N1CCN(C(C#N)c2cccnc2C)CC1)c1ccc(C(F)(F)F)cc1 (centres undefined) | 1.6 mg/kg | 0.014 mg/kg
65 | – | – | C#CC(c1cccnc1C)N1CCN(C(=O)CNC(c2ccccc2)c2ccccc2)CC1 (centres undefined) | > 3 mg/kg | –
66 | – | – | Cc1ncccc1C(C#N)N1CCN(C(=O)CC(O)(c2ccccc2)c2cccnc2)CC1 (centres undefined) | 1 mg/kg | 0.042 mg/kg
67 | – | – | Cc1ncccc1C(C#N)N1CCN(C(=O)C[S+]([O-])C(c2ccccc2)c2ccccc2)CC1 (centres undefined) | > 3 mg/kg | 0.034 mg/kg
68 | – | – | Cc1ncccc1C(C#N)N1CCN(C(=O)C=C(c2ccccc2)c2ccccc2)CC1 (centres undefined) | 2.2 mg/kg | 0.038 mg/kg
69 | – | – | Cc1ncccc1C(C#N)N1CCN(C(=O)CS(=O)(=O)C(c2ccccc2)c2ccccc2)CC1 (centres undefined) | > 3 mg/kg | 0.11 mg/kg
70 | – | – | CCOC(=O)C(c1cccnc1C)N1CCN(C(=O)CC(c2ccccc2)c2ccccc2)CC1 (centres undefined) | > 30 mg/kg | –
71 | – | – | Cc1ncccc1C(C#N)N1CCN(C(=O)CC(N)c2ccccc2)CC1 (centres undefined) | > 3 mg/kg | 0.92 mg/kg
